Measured values: ChEMBL document CHEMBL1121642, “Synthesis and antiherpetic activity of some 4-[(aryloxy)alkyl]pyrazoles” (1981)
Converted amounts (≈) assume the structure as drawn. Each block holds one molecule with its values, some of them ahead of it. The source made the active and inactive calls. The calls are words filed in the database; no cut-off is given here.

Tests used:
Human alphaherpesvirus 2 [1] = experiment: Tested in vitro for minimum inhibitory activity against Herpes simplex virus type -2 (HSV-2); Inactive; format: functional, organism-based
Mus musculus [2] = organism: Mus musculus; experiment: Effect on the survival rate of mice infected intravaginally with Herpes simplex virus type -2 (HSV-2) at 10% dosage twice in a day; format: functional
Method in brief: (§1)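 Mice infected intravaginally with a tampon (dental pellet) saturated with HSV suspension. Aqueous drug solution given intravaginally b.i.d. on cotton tampons, starting 4 h postinfection. Each tampon stayed in 24 h, was re-moistened with 0.02 mL drug 6 h after insertion, and was replaced daily. Deaths were recorded daily to 14 days. Read-out: % survival and average survival time, with survivors scored >14 days.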

Mus musculus [3] = organism: Mus musculus; experiment: Effect on the survival rate of mice infected intravaginally with Herpes simplex virus type -2 (HSV-2) at 5% dosage twice in a day; format: functional; method in brief: as §1
Human alphaherpesvirus 2 [4] = experiment: Tested in vitro for minimum inhibitory activity against Herpes simplex virus type -2 (HSV-2); format: functional
Mus musculus [5] = experiment: Effect on the survival rate of mouse infected with herpes genitalis (HSV-2) administered intravaginally at 5% dosage twice in a day; format: functional
Method in brief: (§2)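 HSV-2 mouse genital model, infected intravaginally. Drug prepared in water + 1% gum tragacanth and given intravaginally b.i.d. via saturated cotton tampons, starting 4 h postinfection. Tampons were re-dosed with 0.02 mL 6 h after insertion and replaced daily. Test ended at day 14, with survivors assigned survival time >14 days. Read-out: % survival and average survival time.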

Human alphaherpesvirus 2 [6] = experiment: (§3) Effect on the survival rate of mouse infected with herpes genitalis (HSV-2) administered intravaginally at 2% dosage twice in a day; format: functional; method in brief: as §2
Mus musculus [7] = experiment: as §3; format: functional; method in brief: as §2

Structure (SMILES): CCn1nc(C)c(CCCCCCOc2ccc(OC)cc2Cl)c1C
Average survival (Mus musculus [2]): >9 days
Survival (Mus musculus [2]): 30%
Average survival (Mus musculus [3]): >10 days
Survival (Mus musculus [3]): 30%
MIC (Human alphaherpesvirus 2 [4]): 0.7 µg/mL (≈ 1.92 µM)

Structure (SMILES): O=C(O)CP(=O)(O)O [FOSFONET]
Average survival (Mus musculus [5]): >13 days
Survival (Mus musculus [5]): 90%
Survival (Human alphaherpesvirus 2 [6]): 90%
Average survival (Mus musculus [7]): >13 days

Structure (SMILES): CCc1n[nH]c(CC)c1CCCCCCOc1ccc(Cl)cc1
MIC (Human alphaherpesvirus 2 [4]): 6 µg/mL (≈ 17.9 µM)

Structure (SMILES): CCCCn1nc(C)c(CCCCCCOc2ccc(OC)cc2Cl)c1C
MIC (Human alphaherpesvirus 2 [4]): 6 µg/mL (≈ 15.3 µM)

Structure (SMILES): CCc1nn(-c2ccccn2)c(CC)c1CCCCCCOc1ccc(OC)cc1Cl
MIC (Human alphaherpesvirus 2 [4]): 6 µg/mL (≈ 13.6 µM)

Structure (SMILES): Nc1ncnc2c1ncn2[C@@H]1O[C@H](CO)[C@@H](O)[C@@H]1O [VIDARABINE]
Average survival (Mus musculus [5]): >13 days
Survival (Mus musculus [5]): 60%
Average survival (Mus musculus [7]): >9 days
Survival (Mus musculus [7]): 10%

Further lines, results first:

MIC (Human alphaherpesvirus 2 [1]): inactive
Structure (SMILES): CCc1n[nH]c(CC)c1CCCCCCOc1ccc([N+](=O)[O-])cc1Cl

MIC (Human alphaherpesvirus 2 [4]): 6 µg/mL (≈ 17.1 µM)
Structure (SMILES): CCc1n[nH]c(CC)c1CCCCCOc1ccc(OC)cc1Cl

MIC (Human alphaherpesvirus 2 [4]): 3 µg/mL (≈ 7.56 µM)
Structure (SMILES): CCc1n[nH]c(CC)c1CCCCCCOc1ccc([S+](C)[O-])cc1Cl (centres undefined)
